9 compounds from ChEMBL document CHEMBL2396655, “Design, synthesis, and biological evaluation of (E)-N-aryl-2-arylethenesulfonamide analogues as potent and orally bioavailable microtubule-targeted anticancer agents” (J Med Chem, 2013) can be followed below.

The test system of data set [1] is DU-145. The data set can be described thus: Cytotoxicity against human DU145 cells after 96 hrs by trypan blue exclusion assay. The class given is functional, cell-based. The settings on record: for GI50 / IC50: DU-145, 96 h. The method, boiled down:
(§1)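 Cells were grown in DMEM or RPMI with 10% FBS and plated at 2.5×10⁴ cells/well in 12-well dishes. Compounds were added 24 h later at various concentrations. After 96 h, viable cells were counted by trypan blue exclusion from duplicate wells. Results are the mean of two independent experiments.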

Data set [2] has as its system NCI-H417. Description: Cytotoxicity against human NCI-N417 cells after 96 hrs by trypan blue exclusion assay. The class given is functional. Particulars: NCI-H417, 96 h. The method, boiled down:
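Cells grown in DMEM or RPMI with 10% FBS and 1 unit/mL penicillin-streptomycin, seeded in 12-well dishes at 2.5 ×10⁴ cells/mL/well. Compound added 24 h later at various concentrations. Viable cells counted by trypan blue exclusion from duplicate wells after 96 h. Value taken from dose-response curves of two independent experiments.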

Data set [3] relates to A-431. The data set can be described thus: Cytotoxicity against human A431 cells after 96 hrs by trypan blue exclusion assay. The class given is functional. The settings on record: A-431, 96 h. The method, boiled down:
as §1

In data set [4] the test system is LNCaP. The data set can be described thus: Cytotoxicity against human LNCAP cells after 96 hrs by trypan blue exclusion assay. It is filed as functional. In a few lines:
as §1

Data set [5] relates to OVCAR-3. The data set can be described thus: Cytotoxicity against human OVCAR3 cells after 96 hrs by trypan blue exclusion assay. Particulars: OVCAR-3, 96 h. The class given is functional. In a few lines:
as §1

Data set [6] is described as follows: Cytotoxicity against human NAMALWA cells after 96 hrs by trypan blue exclusion assay. The class given is functional. The settings on record: NAMALVA. The method, boiled down: as §1
A short description of data set [7]: Cytotoxicity against human H80 cells after 96 hrs by trypan blue exclusion assay. The settings on record: H80, 96 h. The class given is functional. In a few lines: as §1
A short description of data set [8]: Cytotoxicity against human U87 cells after 96 hrs by sulforhodamine B assay. The settings on record: U-87 MG. It is filed as functional, cell-based, U-87MG ATCC. In general terms: Sulforhodamine B stains cellular protein and so reports cell mass.
Data set [9] relates to BT-20. The data set can be described thus: Cytotoxicity against human BT20 cells after 96 hrs by trypan blue exclusion assay. The class given is functional. Particulars: BT-20, 96 h. In a few lines: as §1
Data set [10] has as its system K562. Description: Cytotoxicity against human K562 cells after 96 hrs by trypan blue exclusion assay. It is filed as functional, cell-based. The settings on record: for GI50 / IC50: K562, 96 h. In a few lines: as §1
Data set [11] is described as follows: Solubility of the compound in water. It is filed as physicochemical.
The nature of data set [12]: Growth inhibition of paclitaxel-resistant human 2008/17/4 cells. The class given is functional. In a few lines:
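Cells grown in DMEM or RPMI with 10% FBS and penicillin-streptomycin, seeded at 2.5 × 10⁴ cells/mL/well; compound added 24 h later over a concentration range. After 96 h, viable cells counted by trypan blue exclusion in duplicate wells. GI₅₀ is the concentration giving 50% growth inhibition, reported as mean ± SD of two independent experiments.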

Data set [13] relates to 2008. Description: Growth inhibition of human 2008 cells. It is filed as functional.
Data set [14] can be described thus: Growth inhibition of human MES-SA cells. It is filed as functional.
The nature of data set [15]: Growth inhibition of multidrug-resistant human MES-SA/Dx5 cells. It is filed as functional.
Data set [16] has as its system 2008. Description: Resistance factor, ratio of GI50 for paclitaxel-resistant human 2008/17/4 cells to GI50 for human 2008 cells. The class given is functional.
The species entered for data set [17] is Bos taurus. Description: Effect on bovine brain tubulin assessed as stabilization of microtubule polymerization at 10 uM over 40 mins by spectrophotometric analysis. The method, boiled down: (§2)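 Purified bovine brain tubulin was incubated at 37 °C with 10 μM compound, DMSO or reference agents. Polymerization was followed as rising absorbance at 340 nm over 40 min. Data are representative of three independent experiments.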

The subject of data set [18] is MES-SA. The data set can be described thus: Resistance factor, ratio of GI50 for multidrug-resistant human MES-SA/Dx5 cells to GI50 for human MES-SA cells. It is filed as functional.
The target of data set [19] is T1, Tubulin (Sus scrofa) (UniProt P02554+P02550). Description: Competitive binding affinity to pig brain tubulin vinblastine binding site at 0.1 to 100 uM after 1 hr by mass spectrophotometric analysis in presence of vinblastine. In a few lines:
(§3)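 Porcine brain tubulin (1.0 mg/mL) in PIPES 80 mM, MgCl₂ 2 mM, EGTA 0.5 mM, pH 6.9, at 37 °C. […] Competitor was 0.1–100 μM for 1 h. Unbound ligand in the 30 kDa ultrafiltrate was measured by MS. Runs were in triplicate; IC50 came from a Hill fit.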

For data set [20], the target named is T1, Tubulin (Sus scrofa). Description: Competitive binding affinity to pig brain tubulin paclitaxel binding site at 0.1 to 100 uM after 1 hr by mass spectrophotometric analysis in presence of paclitaxel and GTP. In a few lines: as §3
Data set [21] in a line: Cytotoxicity against human RF48 cells after 96 hrs by trypan blue exclusion assay. The class given is functional. Particulars: RF48, 96 h. In a few lines: as §1
In data set [22] the test system is HCT-116. Description: Cytotoxicity against human HCT116 cells after 96 hrs by trypan blue exclusion assay. The class given is functional. The settings on record: HCT-116, 96 h. The method, boiled down: as §1
In data set [23] the test system is NCI-H187. Description: Cytotoxicity against human NCI-H187 cells after 96 hrs by trypan blue exclusion assay. It is filed as functional. Particulars: NCI-H187, 96 h. In a few lines: as §1
Data set [24] relates to Daudi. The data set can be described thus: Cytotoxicity against human Daudi cells after 96 hrs by trypan blue exclusion assay. It is filed as functional. In a few lines: as §1
Data set [25] relates to PC-3. The data set can be described thus: Cytotoxicity against human PC3 cells after 96 hrs by trypan blue exclusion assay. It is filed as functional. Particulars: PC-3, 96 h. In a few lines: as §1
For data set [26], the system named is T47D. Description: Cytotoxicity against human T47D cells after 96 hrs by trypan blue exclusion assay. The class given is functional. The method, boiled down:
as §1

The test system of data set [27] is MOLT-4. Description: Cytotoxicity against human MOLT4 cells after 96 hrs by trypan blue exclusion assay. It is filed as functional. The settings on record: MOLT-4, 96 h. In a few lines: as §1
Data set [28] deals with SK-OV-3. Description: Cytotoxicity against human SKOV3 cells after 96 hrs by trypan blue exclusion assay. The class given is functional. Particulars: SK-OV-3, 96 h. In a few lines: as §1
Data set [29] concerns MIA PaCa-2. The data set can be described thus: Cytotoxicity against human MIAPaCa2 cells after 96 hrs by trypan blue exclusion assay. The class given is functional. Particulars: MIA PaCa-2, 96 h. The method, boiled down: as §1
Data set [30] has as its system HCT-15. The data set can be described thus: Cytotoxicity against human HCT15 cells after 96 hrs by trypan blue exclusion assay. It is filed as functional. Particulars: HCT-15, 96 h. In a few lines:
as §1

The subject of data set [31] is BT-474. The data set can be described thus: Cytotoxicity against human BT474 cells after 96 hrs by trypan blue exclusion assay. It is filed as functional. Particulars: BT-474, 96 h. The method, boiled down:
as §1

Data set [32] is filed under the species Bos taurus. The data set can be described thus: Inhibition of bovine brain tubulin assessed as destabilization of microtubule polymerization at 10 uM over 40 mins by spectrophotometric analysis. The method, boiled down: as §2
Data set [33] concerns MCF7. The data set can be described thus: Cytotoxicity against human MCF7 cells after 96 hrs by trypan blue exclusion assay. It is filed as functional. Particulars: MCF7, 96 h. In a few lines: as §1

Values after ≈ are worked out from the molar mass of the structure shown. Active and inactive are the calls of the source. The calls are words filed in the database; no cut-off is given here.

On to `COc1cc(OC)c(/C=C/S(=O)(=O)Nc2ccc(OC)c(O)c2)c(OC)c1`, for which the Activity entry in [1] and in data set [10] was “Dose-dependent effect” each time. Also, the GI50 came to 50 nM in data set [1]; 10 nM in data set [2]; 600 nM in data set [3]; 50 nM in [4]; 100 nM in data set [5]; 25 nM in data set [6]. Moreover, the figures for the GI50 in data set [7], in data set [9] and in [10] were 25 nM, 250 nM and 15 nM, respectively. In addition, the IC50 in [1] is 30 nM; in data set [8], 26 nM; in [10], 15 nM.

With `COc1cc(OC)c(/C=C/S(=O)(=O)Nc2ccc(OC)c(NC(C(=O)O)c3ccc(F)cc3)c2)c(OC)c1` (stereo not drawn), in data set [1], the Activity result was “Dose-dependent effect” and the IC50 amounted to 75 nM. Besides, the solubility in data set [11] is 10000 µg/mL (≈ 18.3 mM). In data set [10], the Activity result was “Dose-dependent effect” and inhibition was half-maximal at 20 nM (IC50).

Consider `CC(=O)O[C@H]1C(=O)[C@@]2(C)[C@H]([C@H](OC(=O)c3ccccc3)[C@]3(O)C[C@H](OC(=O)[C@H](O)[C@@H](NC(=O)c4ccccc4)c4ccccc4)C(C)=C1C3(C)C)[C@]1(OC(C)=O)CO[C@@H]1C[C@@H]2O` [PACLITAXEL], for which the GI50 worked out at 2000 nM in [12], 3 nM in data set [13], 4 nM in [14] and 750 nM in data set [15]. In addition, the figures for the RatioGI50 in [16] and in data set [18] were 600 and 190, respectively. For the same compound, in data set [17], the result was Active.

With `CC[C@]1(O)C[C@H]2CN(CCc3c([nH]c4ccccc34)[C@@](C(=O)OC)(c3cc4c(cc3OC)N(C=O)[C@H]3[C@@](O)(C(=O)OC)[C@H](OC(C)=O)[C@]5(CC)C=CCN6CC[C@]43[C@@H]65)C2)C1`, the result in data set [19] was Active.

For the compound `CC(=O)O[C@@]12CO[C@@H]1C[C@H](O)[C@@]1(C)C(=O)[C@H](O)C3=C(C)[C@@H](OC(=O)[C@H](O)[C@@H](NC(=O)OC(C)(C)C)c4ccccc4)C[C@@](O)([C@@H](OC(=O)c4ccccc4)[C@H]21)C3(C)C`, the result in data set [20] was Active.

As for `COc1ccc(NS(=O)(=O)/C=C/c2c(OC)cc(OC)cc2OC)cc1`, the GI50 in data set [21] came to 25 nM; in [22], 100 nM; in data set [23], 100 nM; in data set [24], 100 nM; in [1] it was 75 nM; in [2], 50 nM. For the same compound, the GI50 was 30 nM in data set [3]; 100 nM in data set [4]; 100 nM in [25]; 100 nM in data set [26]; 100 nM in data set [27]; 100 nM in [5]. For the same compound, the GI50 worked out at 100 nM in data set [6]; 100 nM in [28]; 100 nM in [7]; 100 nM in data set [29]; 250 nM in data set [9]; 100 nM in data set [30]. For the same compound, the GI50 in data set [31] came out at 250 nM; in data set [10] it was 75 nM. Also, the Activity entry in data set [1] and in data set [10] was “Dose-dependent effect” each time. Moreover, the IC50 is 200 nM in [1], 229 nM in data set [8] and 75 nM in [10].

For `COc1cc(OC)c(/C=C/S(=O)(=O)Nc2ccc(OC)c(NC(C)C(=O)O)c2)c(OC)c1` (stereo not drawn), in data set [1], the Activity entry is “Dose-dependent effect” and inhibition was half-maximal at 40 nM (IC50). In [11], this compound registered a solubility of 10000 µg/mL (≈ 21.4 mM). Also, in data set [10], the Activity entry was “Dose-dependent effect” and it took 8 nM to reach half-maximal inhibition (IC50).

For the compound `COc1cc(OC)c(/C=C/S(=O)(=O)Nc2ccc(OC)c(NC(C(=O)O)c3ccccc3)c2)c(OC)c1` (stereo not drawn), in data set [1], the Activity result is “Dose-dependent effect” and the IC50 came to 75 nM. The solubility in data set [11] was found to be 10000 µg/mL (≈ 18.9 mM). Also, in data set [10], the Activity result was “Dose-dependent effect” and inhibition was half-maximal at 300 nM (IC50).

Consider `COc1cc(OC)c(/C=C/S(=O)(=O)Nc2ccc(OC)c(NC(C)(C)C(=O)O)c2)c(OC)c1`, for which the Activity result in data set [1] and in data set [10] was “Dose-dependent effect” each time. Further, the GI50 in data set [1] is 150 nM; in [2], 30 nM; in data set [3], 150 nM; in data set [4], 100 nM; in data set [14], 70 nM; in [15], 90 nM. In addition, the 50% growth inhibitory concentration (GI50) was found to be 80 nM in data set [29]; 100 nM in data set [9]; 200 nM in data set [30]; 150 nM in [31]; 80 nM in data set [33]; 10 nM in [10]. The IC50 was found to be 70 nM in [1], 90 nM in [8] and 5 nM in [10]. Besides, the inhibition result in data set [32] is “Active”. In data set [11], the solubility turned out to be 10000 µg/mL (≈ 20.8 mM). In addition, the RatioGI50 in [18] is on record as 1.3.

By GI50 is commonly meant the concentration at which growth is held to half of that of the control. In general, IC50 refers to the concentration that inhibits the measured activity by half. Low readings indicate inhibition by little substance, high ones a need for much substance. A word on the solubility: it is how much of the substance goes into solution per volume. Lower therefore signals a poorly soluble substance.
